Assay results from ChEMBL document CHEMBL4138126, “Synthesis, antiproliferative, anti-tubulin activity, and docking study of new 1,2,4-triazoles as potential combretastatin analogues” (Eur J Med Chem, 2017).

Columns and labels:
NCI-H522 = experiment: Growth inhibition of human NCI-H522 cells assessed as cell growth at 10 uM after 48 hrs by sulforhodamine B assay; type: functional; details: NCI-H522, 48 h, read-out: Activity
Outline: (§1)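 NCI 60-cell-line panel screen (nine cancer types). Compounds added at single concentration 10^-5 M, cultures incubated 48 h; growth inhibition percentages reported.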

COLO 205 = experiment: Growth inhibition of human COLO205 cells assessed as cell growth at 10 uM after 48 hrs by sulforhodamine B assay; type: functional; details: COLO 205, 48 h, read-out: Activity; outline: as §1
SF-268 = experiment: Growth inhibition of human SF268 cells assessed as cell growth at 10 uM after 48 hrs by sulforhodamine B assay; type: functional; details: SF-268, 48 h, read-out: Activity; outline: as §1
HL-60 = experiment: Cytotoxicity in human HL60 cells assessed as reduction in cell viability incubated for 48 hrs by MTT assay; type: functional, cell-based; details: HL-60, 48 h
Outline: (§2)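 HepG2 and HL60 (ATCC) grown in DMEM with 10% FBS, 2 mM L-glutamine, penicillin/streptomycin, amphotericin B at 37 °C, 5% CO2. Samples dissolved in DMSO, diluted thousandfold in assay. Cells seeded in serum-free medium, treated with serial concentrations 48 h; MTT 4 h, formazan dissolved in acidified isopropanol, A570. Triplicates averaged; viability relative to untreated/vehicle control.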

HL-60(TB) = experiment: Growth inhibition of human HL-60(TB) cells assessed as cell growth at 10 uM after 48 hrs by sulforhodamine B assay; type: functional; details: HL-60, 48 h, read-out: Activity
Outline: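 Screened by the NCI in its 60-cell-line panel covering nine cancer types, including leukemia. Compounds were added at a single concentration, and the cultures were incubated for 48 h. Results are reported as percent growth inhibition.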

HOP-92 = experiment: Growth inhibition of human HOP92 cells assessed as cell growth at 10 uM after 48 hrs by sulforhodamine B assay; type: functional; details: HOP-92, 48 h, read-out: Activity; outline: as §1
LOX IMVI = experiment: Growth inhibition of human LOXIMVI cells assessed as cell growth at 10 uM after 48 hrs by sulforhodamine B assay; type: functional; details: read-out: Activity; outline: as §1
ACHN = experiment: Growth inhibition of human ACHN cells assessed as cell growth at 10 uM after 48 hrs by sulforhodamine B assay; type: functional; details: read-out: Activity; outline: as §1
MDA-MB-468 = experiment: Growth inhibition of human MDA-MB-468 cells assessed as cell growth at 10 uM after 48 hrs by sulforhodamine B assay; type: functional; details: MDA-MB-468, 48 h, read-out: Activity; outline: as §1
OVCAR-4 = experiment: Growth inhibition of human OVCAR4 cells assessed as cell growth at 10 uM after 48 hrs by sulforhodamine B assay; type: functional; details: OVCAR-4, 48 h, read-out: Activity; outline: as §1
IGROV-1 = experiment: Growth inhibition of human IGROV1 cells assessed as cell growth at 10 uM after 48 hrs by sulforhodamine B assay; type: functional; details: IGROV-1, 48 h, read-out: Activity; outline: as §1
RXF 393 = experiment: Growth inhibition of human RXF393 cells assessed as cell growth at 10 uM after 48 hrs by sulforhodamine B assay; type: functional; details: RXF 393, 48 h, read-out: Activity; outline: as §1
NCI-H23 = experiment: Growth inhibition of human NCI-H23 cells assessed as cell growth at 10 uM after 48 hrs by sulforhodamine B assay; type: functional; details: NCI-H23, 48 h, read-out: Activity; outline: as §1
MDA-MB-231 = experiment: Growth inhibition of human MDA-MB-231 cells assessed as cell growth at 10 uM after 48 hrs by sulforhodamine B assay; type: functional; details: MDA-MB-231, 48 h, read-out: Activity; outline: as §1
RPMI-8226 = experiment: Growth inhibition of human RPMI8226 cells assessed as cell growth at 10 uM after 48 hrs by sulforhodamine B assay; type: functional; details: RPMI-8226, 48 h, read-out: Activity; outline: as §1
DU-145 = experiment: Growth inhibition of human DU145 cells assessed as cell growth at 10 uM after 48 hrs by sulforhodamine B assay; type: functional; details: DU-145, 48 h, read-out: Activity; outline: as §1
HepG2 = experiment: Cytotoxicity in human HepG2 cells assessed as reduction in cell viability incubated for 48 hrs by MTT assay; type: functional, cell-based; details: HepG2, 48 h; outline: as §2
MCF7 = experiment: Growth inhibition of human MCF7 cells assessed as cell growth at 10 uM after 48 hrs by sulforhodamine B assay; type: functional; details: MCF7, 48 h, read-out: Activity; outline: as §1
MOLT-4 = experiment: Growth inhibition of human MOLT4 cells assessed as cell growth at 10 uM after 48 hrs by sulforhodamine B assay; type: functional; details: MOLT-4, 48 h, read-out: Activity; outline: as §1
OVCAR-8 = experiment: Growth inhibition of human OVCAR8 cells assessed as cell growth at 10 uM after 48 hrs by sulforhodamine B assay; type: functional; details: OVCAR-8, 48 h, read-out: Activity; outline: as §1
HOP-62 = experiment: Growth inhibition of human HOP62 cells assessed as cell growth at 10 uM after 48 hrs by sulforhodamine B assay; type: functional; details: HOP-62, 48 h, read-out: Activity; outline: as §1
NCI-H226 = experiment: Growth inhibition of human NCI-H226 cells assessed as cell growth at 10 uM after 48 hrs by sulforhodamine B assay; type: functional; details: NCI-H226, 48 h, read-out: Activity; outline: as §1
SR = experiment: Growth inhibition of human SR cells assessed as cell growth at 10 uM after 48 hrs by sulforhodamine B assay; type: functional; details: read-out: Activity
Outline: (§3)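 NCI 60-cell-line panel from nine tumour types (leukaemia, lung, colon, CNS, melanoma, ovarian, renal, prostate, breast). Each compound was added at one single concentration, and cultures were incubated for 48 h. Results are reported as percent growth inhibition.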

SW-620 = experiment: Growth inhibition of human SW620 cells assessed as cell growth at 10 uM after 48 hrs by sulforhodamine B assay; type: functional; details: SW-620, 48 h, read-out: Activity; outline: as §3
HT-29 = experiment: Growth inhibition of human HT-29 cells assessed as cell growth at 10 uM after 48 hrs by sulforhodamine B assay; type: functional; details: HT-29, 48 h, read-out: Activity; outline: as §1
M14 = experiment: Growth inhibition of human M14 cells assessed as cell growth at 10 uM after 48 hrs by sulforhodamine B assay; type: functional; details: M14, 48 h, read-out: Activity; outline: as §1
HCT-116 = experiment: Growth inhibition of human HCT116 cells assessed as cell growth at 10 uM after 48 hrs by sulforhodamine B assay; type: functional; details: HCT-116, 48 h, read-out: Activity; outline: as §1
BT-549 = experiment: Growth inhibition of human BT549 cells assessed as cell growth at 10 uM after 48 hrs by sulforhodamine B assay; type: functional; details: BT-549, 48 h, read-out: Activity; outline: as §1
Hs-578T = experiment: Growth inhibition of human Hs 578T cells assessed as cell growth at 10 uM after 48 hrs by sulforhodamine B assay; type: functional; details: read-out: Activity; outline: as §1
MDA-MB-435 = experiment: Growth inhibition of human MDA-MB-435 cells assessed as cell growth at 10 uM after 48 hrs by sulforhodamine B assay; type: functional; details: MDA-MB-435, 48 h, read-out: Activity; outline: as §1
CCRF-CEM = experiment: Growth inhibition of human CCRF-CEM cells assessed as cell growth at 10 uM after 48 hrs by sulforhodamine B assay; type: functional; details: read-out: Activity; outline: as §1

Compound	growth at 10 µM (NCI-H522)	growth at 10 µM (COLO 205)	growth at 10 µM (SF-268)	IC50 (HL-60)	growth at 10 µM (HL-60(TB))	growth at 10 µM (HOP-92)	growth at 10 µM (LOX IMVI)	growth at 10 µM (ACHN)	growth at 10 µM (MDA-MB-468)	growth at 10 µM (OVCAR-4)	growth at 10 µM (IGROV-1)	growth at 10 µM (RXF 393)	growth at 10 µM (NCI-H23)	growth at 10 µM (MDA-MB-231)	growth at 10 µM (RPMI-8226)	growth at 10 µM (DU-145)	IC50 (HepG2)	growth at 10 µM (MCF7)	growth at 10 µM (MOLT-4)	growth at 10 µM (OVCAR-8)	other results
CCOc1ccc(-n2nc(C(=O)Nc3cc(F)cc(F)c3)nc2-c2cc(OC)c(OC)c(OC)c2)cc1	61.6%	89.9%	88.9%	> 100 µM	96.1%	67.8%	86.6%	82.7%	77%	84.8%	85.1%	88.2%	84%	64.3%	69.4%	98.2%	36.5 µM	79%	63.9%	84.6%	growth at 10 µM (HOP-62): 95%; growth at 10 µM (NCI-H226): 77.2%; growth at 10 µM (SR): 61.8%; growth at 10 µM (SW-620): 99.3%; growth at 10 µM (HT-29): 89%; growth at 10 µM (M14): 98%; growth at 10 µM (HCT-116): 95.2%; growth at 10 µM (BT-549): 101%; growth at 10 µM (Hs-578T): 75.5%; growth at 10 µM (MDA-MB-435): 91%; growth at 10 µM (CCRF-CEM): 84.1%
COc1cccc(-n2nc(C(=O)NCc3ccccc3C)nc2-c2cc(OC)c(OC)c(OC)c2)c1	60.8%	84.3%	85.8%	89.4 µM	89%	81.8%	78.7%	90.5%	90.1%	81.6%	72%	109%	84%	73.5%	95.7%	94.2%	3.85 µM	82.1%	80%	87.3%	growth at 10 µM (HOP-62): 71%; growth at 10 µM (NCI-H226): 87.9%; growth at 10 µM (SR): 65.8%; growth at 10 µM (SW-620): 102%; growth at 10 µM (HT-29): 80.2%; growth at 10 µM (M14): 86.7%; growth at 10 µM (HCT-116): 85.2%; growth at 10 µM (BT-549): 86.2%; growth at 10 µM (Hs-578T): 77.6%; growth at 10 µM (MDA-MB-435): 85.8%; growth at 10 µM (CCRF-CEM): 104%
CCOc1ccc(-n2nc(C(=O)Nc3cccc(OC)c3)nc2-c2cc(OC)c(OC)c(OC)c2)cc1	57.9%	66.6%	80.7%	16.6 µM	87.5%	67.2%	80.8%	77.9%	93.4%	75.1%	90.7%	90.2%	85.9%	55.1%	27.9%	94.8%	36.8 µM	83.5%	62.5%	53.1%	growth at 10 µM (HOP-62): 91.9%; growth at 10 µM (NCI-H226): 77.3%; growth at 10 µM (SR): 52.6%; growth at 10 µM (SW-620): 99.7%; growth at 10 µM (HT-29): 78.3%; growth at 10 µM (M14): 83.7%; growth at 10 µM (HCT-116): 67.3%; growth at 10 µM (BT-549): 72.3%; growth at 10 µM (Hs-578T): 73.2%; growth at 10 µM (MDA-MB-435): 86.8%; growth at 10 µM (CCRF-CEM): 51.9%
